{
  "source": "paper PMC5432128",
  "about": "(Environment international, 2017)",
  "key": {"[1]": {"details": "cited from earlier work; for recovery of radioactivity in the urine: rats, ref Powles et al. 1992"}, "α1β3γ2L GABAA receptors": {"target": "α1β3γ2L GABAA receptors (Homo sapiens, UniProt P14867+P18507+P28472)", "sequence (P14867 28-456)": "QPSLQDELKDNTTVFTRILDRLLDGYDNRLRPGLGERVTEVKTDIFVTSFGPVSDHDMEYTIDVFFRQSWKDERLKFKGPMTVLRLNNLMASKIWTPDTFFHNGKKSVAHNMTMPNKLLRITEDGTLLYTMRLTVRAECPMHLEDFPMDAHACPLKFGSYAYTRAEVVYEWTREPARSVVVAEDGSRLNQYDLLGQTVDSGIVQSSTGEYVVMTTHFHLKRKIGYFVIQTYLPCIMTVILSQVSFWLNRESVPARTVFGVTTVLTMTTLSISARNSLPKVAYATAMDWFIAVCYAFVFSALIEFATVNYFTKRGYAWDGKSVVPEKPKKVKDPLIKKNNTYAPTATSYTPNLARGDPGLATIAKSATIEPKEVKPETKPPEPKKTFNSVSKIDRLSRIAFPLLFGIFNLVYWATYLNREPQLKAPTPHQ", "sequence (P28472 26-473)": "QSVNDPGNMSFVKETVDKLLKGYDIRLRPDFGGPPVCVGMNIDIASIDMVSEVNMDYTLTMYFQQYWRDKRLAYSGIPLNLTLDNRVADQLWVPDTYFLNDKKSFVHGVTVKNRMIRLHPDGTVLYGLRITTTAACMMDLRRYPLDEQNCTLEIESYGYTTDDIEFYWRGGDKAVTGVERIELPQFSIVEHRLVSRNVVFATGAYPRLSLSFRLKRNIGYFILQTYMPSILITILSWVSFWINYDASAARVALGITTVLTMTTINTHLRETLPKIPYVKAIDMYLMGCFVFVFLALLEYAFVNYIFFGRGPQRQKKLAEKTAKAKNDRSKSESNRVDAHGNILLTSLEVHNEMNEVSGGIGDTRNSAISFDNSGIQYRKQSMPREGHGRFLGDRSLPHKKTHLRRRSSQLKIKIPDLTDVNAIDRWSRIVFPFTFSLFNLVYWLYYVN", "sequence (P18507 40-475)": "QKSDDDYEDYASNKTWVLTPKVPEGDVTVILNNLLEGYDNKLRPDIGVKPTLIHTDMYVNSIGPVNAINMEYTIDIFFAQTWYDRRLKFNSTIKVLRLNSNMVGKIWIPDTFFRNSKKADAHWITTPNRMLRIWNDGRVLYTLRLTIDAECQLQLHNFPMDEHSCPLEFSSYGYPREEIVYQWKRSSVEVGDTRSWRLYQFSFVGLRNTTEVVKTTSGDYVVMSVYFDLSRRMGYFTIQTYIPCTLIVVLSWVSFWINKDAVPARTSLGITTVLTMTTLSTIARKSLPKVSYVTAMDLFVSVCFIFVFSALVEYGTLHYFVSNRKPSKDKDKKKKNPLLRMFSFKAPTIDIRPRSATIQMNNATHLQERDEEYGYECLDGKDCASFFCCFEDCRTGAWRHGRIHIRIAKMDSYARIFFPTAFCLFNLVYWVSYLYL", "assay_type": "cell-based", "details": "for EC50: 25 μM GABA, -80 mV"}, "[2]": {"test_system": "second instar larvae of S. frugiperda", "experiment": "Insect bioassay, diet surface contamination method", "assay_type": "in vivo", "details": "for mortality / insecticidal activity: 2nd instar larvae, doses as high as 100 μg/mL (24-fold higher than fipronil LC50)"}, "LC/MS/MS Method 2": {"experiment": "LC/MS/MS Method 2", "assay_type": "in vivo", "details": "EPA group, this study; for Conc sulfone, LOQ 10 ng/mL: rat urine; for concentration at 2 weeks: rat, urine, oral, Conc sulfone, LOQ 10 ng/mL", "summary_of_the_method": "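Urine came from fipronil-treated rats dosed at 5 or 10 mg/kg, single or repeated daily. Urine (100 μL) was precipitated with cold acetonitrile and centrifuged at 12,500 ×g for 8 min. Supernatant was mixed 1:1 with 10 mM ammonium acetate. HPLC used a C18 column at 30°C with 0.2 mM ammonium acetate methanol/acetonitrile phases, a 50–90% B gradient and flow of 0.4 rising to 0.75 mL/min, then MS/MS.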"}, "LC-MS/MS Method 1": {"experiment": "LC-MS/MS Method 1", "assay_type": "in vivo, rat", "details": "for concentration at 2 weeks: Conc sulfone, LOQ 1.5 ng/mL", "summary_of_the_method": "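Rats received fipronil in diet at 5 or 10 mg/kg daily, for 14 days or one day. Urine was hydrolysed overnight at 37°C with β-glucuronidase/sulfatase in methanol/ammonium acetate pH 5.5. Urine (40 μL) was spiked with CUDA internal standard and centrifugally filtered at 20,000 g. Analysis used UPLC on C18 at 40°C with a water/acetonitrile 0.1% acetic acid gradient at 0.4 mL/min and […] ESI tandem MS.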"}, "[3]": {"details": "in certain conditions; ref Gunasekara et al. 2007; cited from earlier work"}, "[4]": {"details": "urine of fipronil-treated rats; ref McMahen et al. 2015; cited from earlier work"}, "mice": {"test_system": "mice", "details": "4.5 mg/kg body weight (bw)/day for 13 weeks; ref Hamernik 1998; cited from earlier work"}, "dogs": {"test_system": "dogs", "details": "diet, up to 3 mg/kg bw/day; ref Hamernik 1998; Woodward 2012; cited from earlier work"}, "rats": {"test_system": "rats", "details": "in particular females; low doses (3.4 mg/kg bw); ref Hamernik 1998; cited from earlier work"}, "[5]": {"test_system": "polyclonal antibodies 2265", "experiment": "Fipronil immunoassay cross-reactivity, serum 2265", "assay_type": "binding", "details": "serum 2265, n=5; relative to fipronil"}, "[6]": {"test_system": "polyclonal antibodies 2268", "experiment": "Fipronil immunoassay cross-reactivity, serum 2268", "assay_type": "binding", "details": "serum 2268, n=4; relative to fipronil"}, "[7]": {"details": "inhibitory effective concentration (EC50) on GABA-induced Cl- currents, pre-application at least 3 min, mean ± S.D."}},
  "note": "Values joined by “and” are separate entries in the source; they are usually repeats but may differ in a detail not shown here. Equal values may be shown once. Read-outs that look alike come from different tables or passages of the source.",
  "data": [
    {"smiles": "N#Cc1nn(-c2c(Cl)cc(C(F)(F)F)cc2Cl)c(N)c1[S+]([O-])C(F)(F)F", "note": "(stereo not drawn) [^14C-fipronil]", "values": [
      {"measurement": "recovery of radioactivity in the urine", "setting": "[1]; repeated dosing over 14 days", "result": "14–16%"},
      {"measurement": "recovery of radioactivity in the urine", "setting": "[1]; single dose at 4 mg/kg", "result": 5.6, "unit": "%"},
      {"measurement": "recovery of radioactivity in the urine", "setting": "[1]; single high dose (150 mg/kg)", "result": "22–30%"}
    ]},
    {"smiles": "COC(=N)c1cc(N)n(-c2c(Cl)cc(C(F)(F)F)cc2Cl)n1", "note": "[fipronil desulfinyl imidate, methyl 5-amino-1-(2,6-dichloro-4-(trifluoromethyl)phenyl)-1H-pyrazole-3-carbimidate]", "values": [
      {"measurement": "activity on GABAA α1β3γ2L receptor currents (in words)", "setting": "α1β3γ2L GABAA receptors", "result": "approximately as potent to fipronil"},
      {"measurement": "EC50", "setting": "α1β3γ2L GABAA receptors; [7]", "result": "2.78 nM and 2.8 nM"},
      {"measurement": "mortality / insecticidal activity", "setting": "[2]", "result": "did not show any mortality"},
      {"measurement": "mortality / insecticidal activity", "setting": "[2]; listed as imidate derivative", "result": "did not show any insecticidal activity"}
    ]},
    {"smiles": "N#Cc1nn(-c2c(Cl)cc(C(F)(F)F)cc2Cl)c(N)c1S(=O)(=O)C(F)(F)F", "note": "[fipronil sulfone]", "values": [
      {"measurement": "Conc sulfone, LOQ 10 ng/mL", "setting": "LC/MS/MS Method 2; fipronil 5 mg/kg repeated", "result": 24, "unit": "ng/mL"},
      {"measurement": "Conc sulfone, LOQ 10 ng/mL", "setting": "LC/MS/MS Method 2; fipronil 5 mg/kg single", "result": "< 10", "unit": "ng/mL"},
      {"measurement": "Conc sulfone, LOQ 10 ng/mL", "setting": "LC/MS/MS Method 2; fipronil 10 mg/kg single", "result": "< 10", "unit": "ng/mL"},
      {"measurement": "concentration at 2 weeks", "setting": "LC/MS/MS Method 2; 5 mg/kg, fipronil 5 mg/kg repeated", "result": 26, "unit": "ng/mL"},
      {"measurement": "concentration at 2 weeks", "setting": "LC/MS/MS Method 2; 10 mg/kg, fipronil 10 mg/kg repeated", "result": 23, "unit": "ng/mL"},
      {"measurement": "Conc sulfone, LOQ 1.5 ng/mL", "setting": "LC-MS/MS Method 1; rat urine, fipronil 5 mg/kg repeated, Method 1", "result": 14, "unit": "ng/mL"},
      {"measurement": "Conc sulfone, LOQ 1.5 ng/mL", "setting": "LC-MS/MS Method 1; rat urine, fipronil 5 mg/kg repeated, Method 1, listed as sulfone", "result": "17 ng/mL and 14 ng/mL"},
      {"measurement": "detection in urine samples", "setting": "LC-MS/MS Method 1; rat urine, samples 42, 81 and 82", "result": "detected only in samples obtained from animals treated with fipronil repeatedly"},
      {"measurement": "concentration at 2 weeks", "setting": "LC-MS/MS Method 1; rat, urine, oral, 5 mg/kg, rat urine, fipronil 5 mg/kg repeated, Method 1", "result": 17, "unit": "ng/mL"},
      {"measurement": "concentration at 2 weeks", "setting": "LC-MS/MS Method 1; rat, urine, oral, 10 mg/kg, rat urine, fipronil 10 mg/kg repeated, Method 1", "result": 19, "unit": "ng/mL"},
      {"measurement": "concentration in urine samples", "setting": "LC-MS/MS Method 1; rats treated with fipronil, over all dose groups (abstract)", "result": "around 20 ng/mL"},
      {"measurement": "share among urinary metabolites", "setting": "[1]; deconjugated and original rat urine, ref Powles et al. (1992)", "result": "minor constituent"}
    ]},
    {"smiles": "N#Cc1nn(-c2c(Cl)cc(C(F)(F)F)cc2Cl)c(N)c1[S+]([O-])C(F)(F)F", "note": "(stereo not drawn) [fipronil]", "values": [
      {"measurement": "half-life (t1/2) in the environment", "setting": "[3]", "result": "over 100 days"},
      {"measurement": "free fipronil in urine samples", "setting": "[4]", "result": "no detectable amount"},
      {"measurement": "EC50", "setting": "α1β3γ2L GABAA receptors; [7]", "result": "1.15 nM and 1.2 nM"},
      {"measurement": "LC50", "setting": "[2]; Spodoptera frugiperda", "result": 4.1, "unit": "µg/mL"},
      {"measurement": "mortality at 100 µg/mL", "setting": "[2]; Spodoptera frugiperda, 12 h", "result": 100, "unit": "%"},
      {"measurement": "mortality at 50 µg/mL", "setting": "[2]; Spodoptera frugiperda, 48 h", "result": 100, "unit": "%"},
      {"measurement": "bodyweight gain", "setting": "mice", "result": "reduced bodyweight gains"},
      {"measurement": "other signs of toxicity observed", "setting": "dogs", "result": "convulsions, head nodding and muscles twitching"},
      {"measurement": "weight gain and neurological effects", "setting": "dogs", "result": "did not experience abnormal weight gain or severe neurological effects"},
      {"measurement": "liver weight", "setting": "rats", "result": "significant increase in liver weight"}
    ]},
    {"smiles": "N#Cc1nn(-c2c(Cl)cc(C(F)(F)F)cc2Cl)c(N)c1O", "note": "[hydroxy-fipronil, 5-Amino-1-(2,6-dichloro-4-(trifluoromethyl)phenyl)-4-hydroxy-1H-pyrazole-3-carbonitrile]", "values": [
      {"measurement": "Cross-reactivity (CR)", "setting": "[5]", "result": 3.2, "unit": "%"},
      {"measurement": "Conc FipOH, LOQ 0.4 ng/mL", "setting": "LC-MS/MS Method 1; rat urine, fipronil 5 mg/kg single, Method 1, listed as FipOH", "result": "23 ng/mL and 24 ng/mL"},
      {"measurement": "Conc FipOH, LOQ 0.4 ng/mL", "setting": "LC-MS/MS Method 1; rat urine, fipronil 10 mg/kg single, Method 1", "result": 14, "unit": "ng/mL"},
      {"measurement": "difference in metabolite concentration, two weeks treatment vs single treatment", "setting": "LC-MS/MS Method 1; rat urine, same doses 5 or 10 mg/kg", "result": "80 to 700", "unit": "times"},
      {"measurement": "concentration detected in the samples before and after enzymatic hydrolysis", "setting": "LC-MS/MS Method 1; rat urine, β-glucuronidase/sulfatase, table S4", "result": "did not change significantly"},
      {"measurement": "concentration at 14 days", "setting": "LC-MS/MS Method 1; rat, urine, oral, 10 mg/kg, Conc FipOH, LOQ 0.4 ng/mL, rat urine, fipronil 10 mg/kg repeated (14 days), Method 1", "result": 10200, "unit": "ng/mL"},
      {"measurement": "concentration in the urine", "setting": "LC-MS/MS Method 1; rats, single fipronil dose of 5 or 10 mg/kg", "result": "about 20 ng/mL"},
      {"measurement": "Cross-reactivity (CR)", "setting": "[6]", "result": 0.7, "unit": "%"},
      {"measurement": "activity on GABAA α1β3γ2L receptor currents (in words)", "setting": "α1β3γ2L GABAA receptors", "result": "did not have a significant inhibitory effect"},
      {"measurement": "EC50", "setting": "α1β3γ2L GABAA receptors; inhibitory EC50 on GABA-induced Cl- currents", "result": "~1000", "unit": "nM"},
      {"measurement": "EC50", "setting": "α1β3γ2L GABAA receptors; [7]", "result": "1000 ± 341", "unit": "nM"},
      {"measurement": "fold higher concentrations to elicit similar current inhibition", "setting": "α1β3γ2L GABAA receptors; relative to fipronil and fipronil desulfinyl imidate", "result": "≤ 1000", "unit": "fold"},
      {"measurement": "mortality / insecticidal activity", "setting": "[2]", "result": "did not show any mortality"}
    ]}
  ]
}
